Measurements: ChEMBL document CHEMBL1208666, “Novel 6,8-dibromo-4(3H)quinazolinone derivatives of anti-bacterial and anti-fungal activities” (2010)
In brackets after ≈: the same amount, converted by molar mass.

How the values were obtained:
Escherichia coli [1] = assay: Antibacterial activity against Escherichia coli O157 at 100 ug/ml after 24 hrs by paper disc diffusion technique; format: functional; settings: O157, 24 h, read-out: IZ
Escherichia coli [2] = assay: Antibacterial activity against Escherichia coli O157 after 24 hrs by agar streak dilution method; format: functional; settings: O157, 24 h
Salmonella typhimurium [3] = assay: Antibacterial activity against Salmonella Typhimurium after 24 hrs by agar streak dilution method; format: functional, Salmonella enterica subsp. enterica serovar Typhimurium; settings: Salmonella enterica
Method in brief: (§1)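 Agar streak dilution on Mueller Hinton agar. Compound stock in DMSO was added in graded amounts to molten sterile agar at 40–50 °C. This was poured 3–4 mm deep and left to solidify. Bacterial suspension of about 10^5 cfu/ml was applied to the serially diluted plates. Plates were incubated at 37 °C for 24 h to read the MIC. Strains were food-poisoning isolates from animal byproducts.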

Aspergillus flavus [4] = assay: Antifungal activity against Aspergillus flavus at 100 ug/ml after 48 hrs by paper disc diffusion technique; format: functional; settings: read-out: IZ
Method in brief: (§2)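 Paper disc diffusion on Sabouraud dextrose agar, autoclaved at 120 °C for 30 min. Medium at 40–50 °C was seeded at 1 ml/100 ml with a 10^5 cfu/ml fungal suspension matched to 0.9 McFarland. It was poured 3–4 mm deep, and compound discs in DMSO were applied. Plates were pre-incubated 1 h at room temperature, then 28 °C for 48 h. The inhibition zone was recorded.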

Staphylococcus aureus [5] = assay: Antibacterial activity against Staphylococcus aureus after 24 hrs by agar streak dilution method; format: functional; method in brief: as §1
Staphylococcus aureus [6] = assay: Antibacterial activity against Staphylococcus aureus at 100 ug/ml after 24 hrs by paper disc diffusion technique; format: functional; settings: read-out: IZ
Method in brief: (§3)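 Paper disc diffusion on Mueller Hinton agar, autoclaved at 120 °C for 30 min. Medium at 40–50 °C was seeded at 1 ml/100 ml with a 10^5 cfu/ml suspension matched to 0.9 McFarland. It was poured 3–4 mm deep, and discs with compound in DMSO were laid on it. Plates were pre-incubated 1 h at room temperature, then 37 °C for 24 h. The inhibition zone was measured.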

Listeria monocytogenes [7] = assay: Antibacterial activity against Listeria monocytogenes after 24 hrs by agar streak dilution method; format: functional; method in brief: as §1
Candida albicans [8] = assay: Antifungal activity against Candida albicans after 48 hrs by agar streak dilution method; format: functional
Method in brief: (§4)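 Fungal MIC by agar streak dilution on Sabouraud dextrose agar. Compound stock in DMSO was added in graded amounts to molten sterile medium at 40–50 °C. This was poured 3–4 mm deep and left to solidify. Fungal suspension of about 10^5 cfu/ml was applied to the serially diluted plates. Plates were incubated at 37 °C for 48 h.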

Candida albicans [9] = assay: Antifungal activity against Candida albicans at 100 ug/ml after 48 hrs by paper disc diffusion technique; format: functional; settings: read-out: IZ; method in brief: as §2
Bacillus cereus [10] = assay: Antibacterial activity against Bacillus cereus after 24 hrs by agar streak dilution method; format: functional; method in brief: as §1
Listeria monocytogenes [11] = assay: Antibacterial activity against Listeria monocytogenes at 100 ug/ml after 24 hrs by paper disc diffusion technique; format: functional; settings: read-out: IZ; method in brief: as §3
Bacillus cereus [12] = assay: Antibacterial activity against Bacillus cereus at 100 ug/ml after 24 hrs by paper disc diffusion technique; format: functional; settings: read-out: IZ; method in brief: as §3
Pseudomonas aeruginosa [13] = assay: Antibacterial activity against Pseudomonas aeruginosa after 24 hrs by agar streak dilution method; format: functional; method in brief: as §1
Pseudomonas aeruginosa [14] = assay: Antibacterial activity against Pseudomonas aeruginosa at 100 ug/ml after 24 hrs by paper disc diffusion technique; format: functional; settings: read-out: IZ; method in brief: as §3
Salmonella typhimurium [15] = assay: Antibacterial activity against Salmonella Typhimurium at 100 ug/ml after 24 hrs by paper disc diffusion technique; format: functional, Salmonella enterica subsp. enterica serovar Typhimurium; settings: Salmonella enterica, read-out: IZ; method in brief: as §3
Aspergillus flavus [16] = assay: Antifungal activity against Aspergillus flavus after 48 hrs by agar streak dilution method; format: functional; method in brief: as §4

`Cc1ccc(C2SCC(=O)N2NC(=O)c2ccc(-n3c(-c4ccccc4)nc4c(Br)cc(Br)cc4c3=O)cc2)cc1` (configuration not stated) was tested, and the zone of inhibition at 100 µg/mL (Escherichia coli [1]) was 9 mm, the MIC (Escherichia coli [2]) was over 50 µg/mL and the MIC (Salmonella typhimurium [3]) was 7 µg/mL (≈ 10.1 µM). For the same compound, the zone of inhibition at 100 µg/mL (Aspergillus flavus [4]) was 16 mm, the MIC (Staphylococcus aureus [5]) was over 50 µg/mL and the zone of inhibition at 100 µg/mL (Staphylococcus aureus [6]) was 10 mm. For the same compound, the MIC (Listeria monocytogenes [7]) was 50 µg/mL (≈ 72.4 µM), the MIC (Candida albicans [8]) was 30 µg/mL (≈ 43.5 µM) and the zone of inhibition at 100 µg/mL (Candida albicans [9]) was 10 mm. It also gave an MIC (Bacillus cereus [10]) of 50 µg/mL (≈ 72.4 µM), a zone of inhibition at 100 µg/mL (Listeria monocytogenes [11]) of 10 mm and a zone of inhibition at 100 µg/mL (Bacillus cereus [12]) of 9 mm. The MIC (Pseudomonas aeruginosa [13]) was 10.1 µg/mL (≈ 14.6 µM), the zone of inhibition at 100 µg/mL (Pseudomonas aeruginosa [14]) was 16 mm and the zone of inhibition at 100 µg/mL (Salmonella typhimurium [15]) was 15 mm. For the same compound, the MIC (Aspergillus flavus [16]) was 12.5 µg/mL (≈ 18.1 µM).

Work on `Cc1nnc(-c2ccc(-n3c(-c4ccccc4)nc4c(Br)cc(Br)cc4c3=O)cc2)o1` yielded a zone of inhibition at 100 µg/mL (Escherichia coli [1]) of 14 mm, an MIC (Escherichia coli [2]) of 25 µg/mL (≈ 46.5 µM) and an MIC (Salmonella typhimurium [3]) of 50 µg/mL (≈ 92.9 µM). The zone of inhibition at 100 µg/mL (Aspergillus flavus [4]) was 18 mm, the MIC (Staphylococcus aureus [5]) was 12.5 µg/mL (≈ 23.2 µM) and the zone of inhibition at 100 µg/mL (Staphylococcus aureus [6]) was 15 mm. The MIC (Listeria monocytogenes [7]) was 12.5 µg/mL (≈ 23.2 µM), the MIC (Candida albicans [8]) was 25 µg/mL (≈ 46.5 µM) and the zone of inhibition at 100 µg/mL (Candida albicans [9]) was 11 mm. It also gave an MIC (Bacillus cereus [10]) of 1.56 µg/mL (≈ 2.9 µM), a zone of inhibition at 100 µg/mL (Listeria monocytogenes [11]) of 15 mm and a zone of inhibition at 100 µg/mL (Bacillus cereus [12]) of 17 mm. For the same compound, the MIC (Pseudomonas aeruginosa [13]) was 50 µg/mL (≈ 92.9 µM), the zone of inhibition at 100 µg/mL (Pseudomonas aeruginosa [14]) was 12 mm and the zone of inhibition at 100 µg/mL (Salmonella typhimurium [15]) was 12 mm. For the same compound, the MIC (Aspergillus flavus [16]) was 9.5 µg/mL (≈ 17.7 µM).
